From PubChem BioAssay
This excerpt belongs to a sample that is enriched for hits.
CHOP inh: blocks CHOP induction under ER stress; inhibition, % at 10 µM; actives 3.8% (n = 220,000); CHO-K1 CHOP-promoter luciferase, tunicamycin-induced, 15-18 h;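 active means compounds that reduced the stress-induced luciferase reporter signal by more than about 70% of percent inhibition, limit read from the data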;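 further: 0% = tunicamycin plus vehicle and 100% = wells without tunicamycin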
UPR XBP1 act: activators of adaptive arm of unfolded protein response (XBP1); CHO-XBP1 luciferase reporter, IRE1-XBP1 UPR activation, luminescence; percent of tunicamycin response, DMSO as zero; activation, % at 20 µM; actives 0.33% (n = 330,000); AID 463104;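 active means versus positive control, 20 µM dose yields 30% or more activation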;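 further: 100% = tunicamycin at 10 µg/mL and 0% = DMSO only wells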
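Signal: luciferase luminescence; Assay system: CHO-XBP1 luciferase reporter cells; Amount: one thousand reporter cells per well; Dosing: 20 µM single concentration, DMSO 1%; Benchmarks: high control tunicamycin 10 µg/mL final, low control DMSO vehicle only; Schedule: 6 h compound exposure at 37 °C, 5% CO2; Evaluation: percent activation relative to tunicamycin reference.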
CHOP UPR activ: activators of apoptotic arm of unfolded protein response (CHOP) | actives 0.34% (n = 330,000) | activation, % at 10 µM | CHO-CHOP luciferase reporter, UPR activation, luminescence; percent of tunicamycin response over DMSO baseline;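 active means at 10 µM dose, activation of 40% or more, normalized to positive control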;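 further: 100% = tunicamycin at 10 µg/mL and 0% = DMSO alone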
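measured by = luciferase luminescence | assay system = CHO-CHOP cells, stable luciferase reporter of PERK-eIF2a-CHOP signalling | amount = 500 reporter cells seeded per well | timing = 6 h compound exposure at 37 °C after overnight seeding | controls = positive tunicamycin 10 µg/mL, negative DMSO alone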
Dynein cargo inh: blocks dynein driven cargo transport along microtubules; AID 1381; 3617.4 mouse cells, GR-EGFP nuclear translocation imaging; test concentration mostly 20 µM; stimulated with dexamethasone, 1 µM; hits give low values; actives 0.47% (n = 220,000); z-score, hits read low;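 active means plate z-score of nuclear minus cytoplasmic receptor signal below a set negative limit, without overly bright fluorescence or cell loss, cut at about -3.5 in these data, passing the limit was not always enough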;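 further: z-score of nuclear minus cytoplasmic ring GR-EGFP intensity difference per well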
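Medium: Induction medium lacking tetracycline, stripped serum | Probe or stimulus: 1.0 µM final dexamethasone stimulus | Schedule: 48 h induction, then 1 h compound, then 30 min agonist, 37 °C | Signal: Automated 10x imaging of fixed Hoechst-stained cells | Evaluation: Per-cell GR-EGFP intensity, nucleus versus surrounding cytoplasmic ring, well-averaged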
pCIP destab: compounds decreasing mouse p/CIP protein stability. Q05BA5. F442A p/CIP-EGFP cells, EGFP fluorescence, 16 h. decrease of EGFP signal, % at 10 µM. actives 0.01% (n = 290,000). AID 1984;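 active means EGFP signal decrease of at least 30% at 10 µM or well 3 SD below plate mean, unless failing retest; inactive means the rest, including hits failing retest or dose response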
Target sequence (Q05BA5 1-1403): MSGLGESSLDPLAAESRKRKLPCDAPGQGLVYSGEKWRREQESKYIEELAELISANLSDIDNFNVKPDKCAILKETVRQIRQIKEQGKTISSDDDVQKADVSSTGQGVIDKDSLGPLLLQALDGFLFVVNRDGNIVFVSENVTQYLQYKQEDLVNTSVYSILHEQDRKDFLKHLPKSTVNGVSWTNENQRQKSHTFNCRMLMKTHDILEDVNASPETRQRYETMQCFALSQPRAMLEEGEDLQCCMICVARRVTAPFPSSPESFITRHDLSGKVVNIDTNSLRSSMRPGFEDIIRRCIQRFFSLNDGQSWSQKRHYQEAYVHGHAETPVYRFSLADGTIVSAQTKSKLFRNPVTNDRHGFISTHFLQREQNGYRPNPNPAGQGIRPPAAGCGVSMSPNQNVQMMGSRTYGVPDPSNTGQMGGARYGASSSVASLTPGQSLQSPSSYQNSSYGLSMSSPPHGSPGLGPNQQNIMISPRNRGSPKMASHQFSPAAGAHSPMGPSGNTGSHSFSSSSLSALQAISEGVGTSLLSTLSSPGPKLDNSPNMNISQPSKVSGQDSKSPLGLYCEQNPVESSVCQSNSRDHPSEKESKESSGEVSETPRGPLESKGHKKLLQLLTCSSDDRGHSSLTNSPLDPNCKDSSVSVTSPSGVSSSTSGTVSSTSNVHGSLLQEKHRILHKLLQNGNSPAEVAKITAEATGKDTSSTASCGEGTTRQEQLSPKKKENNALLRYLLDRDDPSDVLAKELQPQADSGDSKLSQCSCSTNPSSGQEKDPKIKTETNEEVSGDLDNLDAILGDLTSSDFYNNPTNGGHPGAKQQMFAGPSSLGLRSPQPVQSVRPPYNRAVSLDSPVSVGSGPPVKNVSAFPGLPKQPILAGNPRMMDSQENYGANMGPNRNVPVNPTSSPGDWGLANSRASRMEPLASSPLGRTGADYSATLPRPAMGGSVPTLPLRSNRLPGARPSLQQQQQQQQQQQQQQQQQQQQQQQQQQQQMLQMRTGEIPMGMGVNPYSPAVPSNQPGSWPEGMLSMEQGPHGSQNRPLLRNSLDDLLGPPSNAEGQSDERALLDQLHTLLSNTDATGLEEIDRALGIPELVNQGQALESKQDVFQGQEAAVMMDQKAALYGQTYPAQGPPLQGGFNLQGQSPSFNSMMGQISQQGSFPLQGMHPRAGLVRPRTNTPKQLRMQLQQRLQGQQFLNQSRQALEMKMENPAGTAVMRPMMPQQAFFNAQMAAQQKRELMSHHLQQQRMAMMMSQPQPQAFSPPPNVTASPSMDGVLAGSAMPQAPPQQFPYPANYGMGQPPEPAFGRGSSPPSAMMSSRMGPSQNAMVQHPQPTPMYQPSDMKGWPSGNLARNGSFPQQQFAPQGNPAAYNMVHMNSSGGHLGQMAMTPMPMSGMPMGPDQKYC
B2AR ag: human beta-2 adrenergic receptor agonism by FAP | actives 0.43% (n = 340,000) | Am2.2-beta2AR cells, FAP receptor internalization, flow cytometry | P07550 | response, % (test concentration not listed);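 active means response above a set limit, near 3 SD of response in nonfluorescent compounds, cut at about 42% in these data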
CHOP confirm: confirmation of CHOP induction inhibitors; AID 504437; inhibition, % at 10 µM; CHO-CHOP promoter luciferase reporter, tunicamycin-induced, luminescence; shares compounds with CHOP inh; actives 45% (n = 2,100);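 active means mean of three repeat readings of reporter signal inhibition above a set limit, cut at about 70% in these data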;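 further: 0% = tunicamycin plus vehicle and 100% = wells lacking tunicamycin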
CHOP UPR conf: apoptotic UPR (CHOP) activation, confirmed; activation, % at 10 µM; shares compounds with CHOP UPR activ; CHO-CHOP cells, CHOP-luciferase reporter luminescence; percent of tunicamycin response, DMSO as zero; AID 463112; actives 64% (n = 1,000); in the data active means activation above about 33%;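 further: 0% = DMSO wells and 100% = tunicamycin 10 µg/mL wells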
UPR XBP1 confirm: confirmation of adaptive unfolded protein response (XBP1) activators; shares compounds with UPR XBP1 act; CHO-XBP1 IRE1-XBP1 luciferase reporter, luminescence; activation, % at 20 µM; actives 63% (n = 1,000); AID 485299;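 active means reporter signal at least 30% of the positive control's activation in two or more of four replicate wells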;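 further: plate controls were DMSO negative control for no effect and tunicamycin 10 µg/mL positive control for full effect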
Beta2AR ag CP1: human beta-2 adrenergic receptor agonism, cherry pick; actives 25% (n = 1,100); shares compounds with B2AR ag; Am2.2-beta2AR cells, FAP surface receptor, flow cytometry; hits give low values; percent response (surface receptor), % at 10 µM;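 active means surface receptor percent response at or below 58%, roughly 3 SD from nonfluorescent compounds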
FAP fluor counter: fluorescence artifact in beta-2AR agonist FAP counterscreen; calls only at 10 µM; shares compounds with B2AR ag; Am2.2 cells, FAP fluorogen flow cytometry; hits give low values; 1,100 tested, under 10 active;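 active means percent response below a set limit in fluorescence channel 1 and below 50% in channel 8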
* marks the source's active call; other numbers are inactive results; ! = not active in a repeat.

Results for CCN1CCN(c2ccc(NC(=O)c3ccc(Br)o3)cc2)CC1 ?
UPR XBP1 act: 1.7; CHOP UPR activ: 4.1; pCIP destab: 3.2; B2AR ag: -8.9; Beta2AR ag CP1: 115.4; FAP fluor counter: inactive

How did Cc1ccc(OCC(O)Cn2c(=N)n(Cc3ccccc3)c3ccccc32)cc1 (stereo unspecified) do in these assays?
CHOP inh: 104.9*; UPR XBP1 act: 1.4; CHOP UPR activ: -2.5; Dynein cargo inh: -0.0431; pCIP destab: 3.0; B2AR ag: 54.6*; CHOP confirm: 50.4; Beta2AR ag CP1: 16.9*; FAP fluor counter: inactive

What do the screens show for `Fc1ccc(-c2nn(-c3ccccc3)cc2CNCc2ccccc2)cc1`?
CHOP inh: 100.9*; UPR XBP1 act: -3.5; CHOP UPR activ: 1.3; Dynein cargo inh: -0.379; pCIP destab: -4.5; B2AR ag: 44.2*; CHOP confirm: 123.4*; Beta2AR ag CP1: 91.0; FAP fluor counter: inactive

How did CC(/C=C/c1ccccc1)=N\NC(N)=S do in these assays?
CHOP inh: 9.6; UPR XBP1 act: 5.0; CHOP UPR activ: 3.1; Dynein cargo inh: 0.0131; pCIP destab: -7.1; B2AR ag: -5.6; Beta2AR ag CP1: 90.7; FAP fluor counter: inactive

What do the screens show for `Cc1cc(C)cc(N2C(=O)CC(Sc3nnnn3-c3ccccc3)C2=O)c1` (stereo unspecified)?
CHOP inh: 101.7*; UPR XBP1 act: -5.0; CHOP UPR activ: 55.7*; Dynein cargo inh: -2.21; pCIP destab: -20.9; B2AR ag: 50.5*; CHOP confirm: 62.6; CHOP UPR conf: 27.6; Beta2AR ag CP1: 113.8; FAP fluor counter: inactive

Results for Cc1ccc(-c2nn(CC(=O)NCc3cc(-c4nn(C)c(=O)c5ccccc45)ccc3C)c(=O)c3ccccc23)cc1 ?
CHOP inh: 105.7*; UPR XBP1 act: 81.1*; CHOP UPR activ: 11.6; Dynein cargo inh: -0.394; pCIP destab: 4.2; B2AR ag: 30.0; CHOP confirm: 93.3*; UPR XBP1 confirm: 61.0*

How did CC(C)c1nnc(NC(=O)CCS(=O)(=O)c2nc(-c3cccs3)cc(C(F)(F)F)n2)s1 do in these assays?
CHOP inh: 107.7*; UPR XBP1 act: -5.5; CHOP UPR activ: 74.1*; Dynein cargo inh: -1.37; pCIP destab: -7.5; B2AR ag: 96.7*; CHOP confirm: -38.0; CHOP UPR conf: 48.2*; Beta2AR ag CP1: 54.8*; FAP fluor counter: inactive

Results for COc1ccccc1-c1cc(C(F)(F)F)nc(N2CCCC2)n1 ?
CHOP inh: 28.2; UPR XBP1 act: 1.0; CHOP UPR activ: -0.7; Dynein cargo inh: 0.417; pCIP destab: 4.1; B2AR ag: 4.0

What do the screens show for `COc1ccccc1-c1cc(C(F)(F)F)nc(S(=O)(=O)CCCC(=O)NC(C)C)n1`?
CHOP inh: 112.3*; UPR XBP1 act: -6.6; CHOP UPR activ: 20.6; Dynein cargo inh: -1.63; pCIP destab: -6.3; B2AR ag: 98.4*; CHOP confirm: 117.2*; Beta2AR ag CP1: 54.3*; FAP fluor counter: inactive

What do the screens show for `COC(=O)c1ccc(CNC(=O)c2cc(COc3cncc(Cl)c3)on2)cc1`?
UPR XBP1 act: -3.1; CHOP UPR activ: 3.0; pCIP destab: -12.3; B2AR ag: -2.4; Beta2AR ag CP1: 115.1; FAP fluor counter: inactive

How did CN1CCc2c(sc(NC(=O)c3ccc([N+](=O)[O-])o3)c2C(N)=O)C1 do in these assays?
UPR XBP1 act: -3.8; CHOP UPR activ: 36.5; pCIP destab: -28.1; B2AR ag: 33.2

How did CCC1CCCCN1CC(=O)Nc1cc(C)nn1-c1nc(C)cc(C)n1 (stereo unspecified) do in these assays?
CHOP inh: 33.0; UPR XBP1 act: 1.2; CHOP UPR activ: -1.0; Dynein cargo inh: -0.532; pCIP destab: -3.0; B2AR ag: -12.5; Beta2AR ag CP1: 122.7; FAP fluor counter: inactive

How did O=[N+]([O-])c1cc(S(=O)(=O)C(F)(F)F)ccc1Sc1nc2ccccc2s1 do in these assays?
CHOP inh: 106.8*; UPR XBP1 act: -13.6; CHOP UPR activ: 20.1; Dynein cargo inh: -3.36; pCIP destab: -15.0; B2AR ag: 45.4*; CHOP confirm: -27.8; Beta2AR ag CP1: 73.2; FAP fluor counter: inactive

Results for CC1=NN(C(N)=S)C(=O)C1N=Nc1ccc(Cl)cc1 (stereo unspecified) ?
UPR XBP1 act: 1.4; CHOP UPR activ: 5.3; pCIP destab: 4.8; B2AR ag: -6.2

How did O=C1NCN(c2ccccc2)C12CCN(CCCC(c1ccc(F)cc1)c1ccc(F)cc1)CC2 do in these assays?
CHOP inh: 106.2*!; UPR XBP1 act: 3.3; CHOP UPR activ: 1.5; Dynein cargo inh: -0.322; pCIP destab: 2.4; B2AR ag: 48.9*; CHOP confirm: 122.7*; Beta2AR ag CP1: 81.9; FAP fluor counter: inactive

Results for O=C(Nc1ccc(Cl)c(Cl)c1)c1cccc(S(=O)(=O)NCc2cccnc2)c1 ?
CHOP inh: 33.6; UPR XBP1 act: -2.7; CHOP UPR activ: -2.0; Dynein cargo inh: -1.03; pCIP destab: -3.8; B2AR ag: -3.2

How did CCc1nnc(NC(=O)CSc2ccc(-c3ccc(F)cc3)nn2)s1 do in these assays?
CHOP inh: -12.1; UPR XBP1 act: 1.9; CHOP UPR activ: 1.3; Dynein cargo inh: 0.742; pCIP destab: -21.1

What do the screens show for `Cc1ccc2c(COC(=O)C3CSC4(C)CCC(=O)N34)cc(=O)oc2c1C` (stereo unspecified)?
UPR XBP1 act: -1.1; CHOP UPR activ: -1.4; B2AR ag: -0.5

Results for Cc1cc(NC(=O)CSc2ccc(-c3nc4cc(C)c(C)cc4[nH]3)cn2)no1 ?
CHOP inh: 104.0*; UPR XBP1 act: 58.1*; CHOP UPR activ: 3.6; Dynein cargo inh: 1.35; pCIP destab: -8.6; B2AR ag: 3.5; CHOP confirm: 15.3; UPR XBP1 confirm: 30.9*
